Data from ChEMBL document CHEMBL1772965, “Analogues and derivatives of oncrasin-1, a novel inhibitor of the C-terminal domain of RNA polymerase II and their antitumor activities” (J Med Chem, 2011).
The source made the active and inactive calls. The rule behind the calls is not given here.

Tests used:
[1] = Cytotoxicity against mutant K-ras-transformed human T29Kt1 cells assessed as cell viability after 3 days by sulforhodamine B assay; type: functional, cell-based; details: T29Kt1, 72 h
Procedure, shortened: (§1)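 Monolayer cultures were grown in RPMI-1640 or DMEM with 10% heat-inactivated fetal calf serum and penicillin/streptomycin, at 37°C and 5% CO2. Cells were exposed for 3 days to compound from 10−4.5 M (31.6 μM) down to 10−8 M (10 nM), with 1% DMSO as the control. Viability was read by sulforhodamine B. IC50 was the dose halving surviving cells versus control, run in quadruplicate and repeated at least three times.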

[2] = Cytotoxicity against human T29 cells assessed as cell viability after 3 days by sulforhodamine B assay; type: cell-based; details: T29, 72 h; procedure, shortened: as §1
NCI-H460 [3] = assay: Cytotoxicity against human H460 cells assessed as cell viability after 3 days by sulforhodamine B assay; type: functional, cell-based; details: NCI-H460, 72 h; procedure, shortened: as §1
[4] = Stability of compound at pH 4; type: physicochemical; details: buffer
[5] = Stability of compound at pH 6; type: physicochemical; details: buffer
[6] = Stability of compound at pH 7.4; type: physicochemical; details: buffer
[7] = Stability of compound at pH 9; type: physicochemical; details: buffer
[8] = Stability of compound at pH 2; type: physicochemical; details: buffer
NCI-H157 [9] = assay: Antitumor activity against human NCI-H157 cells assessed as cell viability after 3 days by sulforhodamine B assay; type: functional, cell-based; details: NCI-H157, 72 h; procedure, shortened: as §1
NCI-H460 [10] = assay: Antitumor activity against human H460 cells assessed as cell viability after 3 days by sulforhodamine B assay; type: functional, cell-based; details: for IC50: NCI-H460, 72 h; procedure, shortened: as §1
NCI-H1299 = assay: (§2) Antitumor activity against human H1299 cells assessed as cell viability after 3 days by sulforhodamine B assay; type: functional, cell-based; procedure, shortened: as §1
NCI-H322 [11] = assay: (§3) Antitumor activity against human NCI-H322 cells assessed as cell viability after 3 days by sulforhodamine B assay; type: functional, cell-based; procedure, shortened: as §1
NCI-H157 [12] = assay: Inhibition of RNA pol2 CTD phosphorylation in human NCI-H157 cells at 1 uM after 12 hrs by Western blot analysis; type: cell-based
Procedure, shortened: (§4)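 Cells were treated with 1 μM compound for 12 h and then analysed by Western blot. Phospho-CTD was detected with the H5 antibody (diluted 1:1000), and β-actin (1:1000) served as the loading reference.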

H460 = assay: Inhibition of RNA pol2 CTD phosphorylation in human H460 cells at 1 uM after 12 hrs by Western blot analysis; type: cell-based; procedure, shortened: as §4
H1299 = assay: Inhibition of RNA pol2 CTD phosphorylation in human H1299 cells at 1 uM after 12 hrs by Western blot analysis; type: cell-based; procedure, shortened: as §4
NCI-H322 [13] = assay: Inhibition of RNA pol2 CTD phosphorylation in human NCI-H322 cells at 1 uM after 12 hrs by Western blot analysis; type: cell-based; procedure, shortened: as §4
[14] = as §2; type: functional, cell-based; details: NCI-H1299, 72 h; procedure, shortened: as §1
[15] = as §3; type: functional, cell-based; details: NCI-H322, 72 h; procedure, shortened: as §1

Stability [4] | Stability [5] | Stability [6] | Stability [7] | Stability [8] | IC50 (NCI-H157 [9]) [nM] | IC50 (NCI-H460 [10]) [nM] | Structure (SMILES) | IC50 [1] [nM] | IC50 [2] [nM] | IC50 (NCI-H460 [3]) [nM] | Activity (NCI-H460 [10]) | Activity (NCI-H1299) | Activity (NCI-H322 [11]) | inhibition (NCI-H157 [12]) | inhibition (H460) | inhibition (H1299) | inhibition (NCI-H322 [13]) | IC50 [14] [nM] | IC50 [15] [nM]
Stable | Stable | Stable | Stable | Unstable | ≤ 200 | ≤ 200 | OCc1cn(Cc2ccc(Cl)cc2)c2ccccc12 | 79 | > 31600 | 16 | Dose-dependent effect | Dose-dependent effect | Dose-dependent effect | Dose-dependent effect | Active | inactive | inactive |  | 
Stable | Stable | Stable | Stable | Unstable | ≤ 200 | ≤ 200 | OCc1cn(Cc2cccc(Cl)c2)c2ccccc12 | 160 | > 31600 | 19 | Dose-dependent effect | Dose-dependent effect | Dose-dependent effect | Dose-dependent effect | Active | inactive | inactive |  | 
Stable | Stable | Stable | Stable | Unstable |  |  | OCc1cn(Cc2ccc(Cl)cc2)c2cc(F)ccc12 | 1000 | > 31600 | 450 |  |  |  |  |  |  |  |  | 
Stable | Stable | Stable | Stable | Unstable |  |  | OCc1cn(Cc2cccc(Br)c2)c2ccccc12 | 32 | > 31600 | 28 |  |  |  |  |  |  |  |  | 
Stable | Stable | Stable | Stable | Unstable |  |  | COc1ccc2c(c1)c(CO)cn2Cc1ccc(Cl)cc1 | 12500 | > 31600 | 1510 |  |  |  |  |  |  |  |  | 
Stable | Stable | Stable | Stable | Unstable |  |  | OCc1cn(Cc2ccc(Cl)cc2)c2ccc(Cl)cc12 | 13000 | > 31600 | 5750 |  |  |  |  |  |  |  |  | 
Stable | Stable | Stable | Stable | Unstable |  |  | OCc1cn(Cc2ccc(Br)cc2)c2ccccc12 | 390 | > 31600 | 31 |  |  |  |  |  |  |  |  | 
Stable | Stable | Stable | Stable | Unstable | ≤ 200 | ≤ 200 | OCc1cn(Cc2cccc(F)c2)c2ccc(Cl)cc12 | 160 | 10000 | 70 |  |  |  | Active | Active | inactive | inactive | ≥ 13000 | ≥ 13000
Stable | Stable | Stable | Stable | Unstable |  |  | O=[N+]([O-])c1ccc(Cn2cc(CO)c3ccccc32)cc1 | 150 | > 31600 | 79 |  |  |  |  |  |  |  |  | 
Stable | Stable | Stable | Stable | Unstable |  |  | OCc1cn(Cc2ccc(Br)c(Br)c2)c2ccccc12 | 100 | > 31600 | 50 |  |  |  |  |  |  |  |  | 
Stable | Stable | Stable | Stable | Unstable |  |  | OCc1cn(Cc2ccc(C(F)(F)F)cc2)c2ccccc12 | 1250 | > 31600 | 1250 |  |  |  |  |  |  |  |  | 
